Values after ≈ are worked out from the molar mass of the structure shown.
Columns and labels:
[1] = tested on: Pseudomonas aeruginosa; assay: Antibacterial activity against ceftazidime-resistant Pseudomonas aeruginosa 11431 after 18 hrs by broth microdilution method; format: functional
Summary of the method: (§1)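 Broth microdilution in Mueller-Hinton broth. Exponential-phase bacteria (37 °C, 220 rpm shaking) were diluted to about 1 × 10^6 CFU/mL and mixed 1:1 with two-fold serial peptide dilutions. MIC is the lowest concentration with no visible turbidity after 18 h at 37 °C. Controls were uninoculated MHB and untreated culture. Run at least three times, two replicates each.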

[2] = tested on: Pseudomonas aeruginosa; assay: Antibacterial activity against Pseudomonas aeruginosa CICC 10419 after 18 hrs by broth microdilution method; format: functional; summary of the method: as §1
[3] = tested on: Pseudomonas aeruginosa; assay: Antibacterial activity against Pseudomonas aeruginosa 26305 clinical isolate after 18 hrs by broth microdilution method; format: functional
[4] = tested on: Pseudomonas aeruginosa; assay: Antibacterial activity against Pseudomonas aeruginosa CICC 21625 after 18 hrs by broth microdilution method; format: functional; summary of the method: as §1
[5] = tested on: Pseudomonas aeruginosa; assay: Antibacterial activity against Pseudomonas aeruginosa ATCC 27853 after 18 hrs by broth microdilution method; format: functional; summary of the method: as §1
[6] = tested on: Pseudomonas aeruginosa; assay: Antibacterial activity against Pseudomonas aeruginosa CICC 21630 after 18 hrs by broth microdilution method; format: functional; summary of the method: as §1
[7] = tested on: RAW264.7; assay: Cytotoxicity in mouse RAW264.7 cells after 24 hrs by MTT assay; format: cell-based; settings: raw264.7, 24 h
[8] = tested on: Pseudomonas aeruginosa; assay: Antibacterial activity against Pseudomonas aeruginosa ATCC 27853 assessed as induction of outer membrane permeabilization by measuring NPN uptake by spectrofluorophotometric analysis; format: functional
Summary of the method: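 Exponential-phase cells were washed in HEPES pH 7.4 with 5 mM glucose and diluted to about 10^5 CFU/mL. NPN was added at 10 µM final, then peptide at varying concentrations. Fluorescence (ex 350/em 420 nm) was followed to plateau. Values are % NPN uptake relative to polymyxin B at 10 mg/L (100%). Three experiments, duplicates.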

[9] = tested on: Pseudomonas aeruginosa; assay: Antibacterial activity against gentamicin-resistant Pseudomonas aeruginosa 11421 after 18 hrs by broth microdilution method; format: functional; settings: Pseudomonas aeruginosa, 11421, 18 h
Summary of the method: (§2)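 Broth microdilution in Mueller-Hinton broth. Exponential-phase bacteria (37 °C, 220 rpm shaking) were diluted to about 1 × 10^6 CFU/mL and mixed 1:1 with two-fold serial peptide dilutions. Controls were uninoculated MHB and untreated culture. Run at least three times, two replicates each.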

[10] = tested on: Pseudomonas aeruginosa; assay: Antibacterial activity against ciprofloxacin-resistant Pseudomonas aeruginosa 11411 after 18 hrs by broth microdilution method; format: functional; summary of the method: as §2
[11] = tested on: Pseudomonas aeruginosa; assay: Antibacterial activity against Pseudomonas aeruginosa 25349 clinical isolate after 18 hrs by broth microdilution method; format: functional
[12] = tested on: Pseudomonas aeruginosa; assay: Antibacterial activity against Pseudomonas aeruginosa 21328 clinical isolate after 18 hrs by broth microdilution method; format: functional; settings: Pseudomonas aeruginosa, 21328, 18 h
[13] = tested on: Escherichia coli; assay: microbe, parasite or virus in culture; settings: ATCC 25922, 18 h
[14] = tested on: Staphylococcus aureus; assay: Antibacterial activity against Staphylococcus aureus ATCC 29213 after 18 hrs by broth microdilution method; format: functional
Summary of the method: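 Broth microdilution. Exponential-phase bacteria grown in MHB at 37 °C, diluted to about 1 × 10^6 CFU/mL in MHB and mixed 1:1 with two-fold dilutions of peptide. MIC is the lowest concentration with no visible turbidity after 18 h at 37 °C. Controls were uninoculated broth and peptide-free culture. At least three repeats, duplicates each.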

[15] = tested on: Pseudomonas aeruginosa; assay: Drug uptake in Pseudomonas aeruginosa ATCC 27853 treated with FITC-labeled compound at MIC after 30 mins by confocal fluorescence microscopy; format: ADME; settings: 0.5 h
Summary of the method: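 Cells were pelleted at 5,000 g for 5 min, washed three times in PBS, smeared and imaged by confocal microscopy with 488 nm excitation.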

[16] = tested on: Lipopolysaccharide (LPS); assay: Binding affinity to Pseudomonas aeruginosa ATCC 27853 LPS by SPR spectroscopic analysis
Summary of the method: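 Biacore SPR. Peptides were amine-coupled to CM5 chips at 20 µg/mL in 10 mM acetate pH 6.0, giving about 1300 RU. LPS at 3.125–12.5 µg/mL in 20 mM Tris/100 mM NaCl pH 7.4 was flowed at 10 µL/min. Surfaces were regenerated with 50 mM NaOH plus 0.05% SDS. Three independent runs.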

[17] = tested on: Pseudomonas aeruginosa; assay: Antibacterial activity against Pseudomonas aeruginosa ATCC 27853 assessed as induction of cytoplasmic membrane depolarization after 90 min incubation under dark condition by diSC3-5 dye-based fluorescence analysis; format: functional
Summary of the method: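 Exponential-phase cells were washed three times in 5 mM HEPES (pH 7.4). diSC3-5 (0.4 µM final) and KCl (0.1 M final) were added, then the cells were incubated 90 min at 37 °C in the dark. Peptide at a range of concentrations was added and fluorescence followed at ex 622/em 670 nm. Three independent experiments, duplicates each.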

[18] = tested on: Pseudomonas aeruginosa; assay: Antibacterial activity against Pseudomonas aeruginosa ATCC 27853 assessed as induction of membrane integrity disruption at MIC after 15 mins by PI-staining based flow cytometry (reference value: 4.7%)
[19] = Pseudomonas aeruginosa, 11431, 18 h
[20] = Pseudomonas aeruginosa, 26305, 18 h
[21] = Pseudomonas aeruginosa, 11411, 18 h
[22] = Pseudomonas aeruginosa, 25349, 18 h

Compound	MIC [1, 19] [µg/mL]	MIC ([2]; CICC 10419, 18 h) [µg/mL]	MIC [3, 20] [µg/mL]	MIC ([4]; CICC 21625, 18 h) [µg/mL]	MIC ([5]; ATCC 27853, 18 h) [µg/mL]	MIC ([6]; CICC 21630, 18 h) [µg/mL]	CC10 [7] [µg/mL]	Activity [8]	MIC [9] [µg/mL]	MIC [10, 21] [µg/mL]	MIC [11, 22] [µg/mL]	MIC [12] [µg/mL]	MIC [13] [µg/mL]	MIC ([14]; ATCC 29213, 18 h) [µg/mL]	also measured
H-ARRARRRWRRRARRA-NH2	256	256	256	256	128	256	> 256	Dose-dependent effect	256	256	32	256	64	64	–
CC(C)(O/N=C(\C(=O)N[C@@H]1C(=O)N2C(C(=O)[O-])=C(C[n+]3ccccc3)CS[C@H]12)c1csc(N)n1)C(=O)O [CEFTAZIDIME]	256 (≈ 468 µM)	32 (≈ 58.5 µM)	128 (≈ 234 µM)	32 (≈ 58.5 µM)	2 (≈ 3.66 µM)	8 (≈ 14.6 µM)	> 256	–	32 (≈ 58.5 µM)	32 (≈ 58.5 µM)	64 (≈ 117 µM)	256 (≈ 468 µM)	2 (≈ 3.66 µM)	16 (≈ 29.3 µM)	–
CC[C@H](C)[C@H](NC(=O)CN)C(=O)NCC(=O)N[C@@H](C)C(=O)N[C@H](C(=O)N[C@@H](CC(C)C)C(=O)N[C@@H](CCCCN)C(=O)N[C@H](C(=O)N[C@@H](CC(C)C)C(=O)N[C@H](C(=O)N[C@H](C(=O)NCC(=O)N[C@@H](CC(C)C)C(=O)N1CCC[C@H]1C(=O)N[C@@H](C)C(=O)N[C@@H](CC(C)C)C(=O)N[C@H](C(=O)N[C@@H](CO)C(=O)N[C@@H](Cc1c[nH]c2ccccc12)C(=O)N[C@H](C(=O)N[C@@H](CCCCN)C(=O)N[C@@H](CCCNC(=N)N)C(=O)N[C@@H](CCCCN)C(=O)N[C@@H](CCCNC(=N)N)C(=O)N[C@@H](CCC(N)=O)C(=O)N[C@@H](CCC(N)=O)C(N)=O)[C@@H](C)CC)[C@@H](C)CC)[C@@H](C)O)[C@@H](C)O)C(C)C)C(C)C [MELITTIN]	–	–	–	–	–	–	0.5 (≈ 0.176 µM)	–	–	–	–	–	–	–	Drug uptake [15]: Active; Activity [16]: Dose-dependent effect
H-LRRLRRRWLRRLRRR-NH2	64	256	64	64	32	32	> 256	Dose-dependent effect	256	128	32	128	> 128	64	Activity [17]: Dose-dependent effect; Activity [18]: 57%
H-WRRWRRRWRRRWRRW-NH2	8	256	32	256	4	16	128	Dose-dependent effect	256	256	32	256	32	16	–
H-LRRLRRRWRRRLRRL-NH2	16	32	32	16	16	16	256	Dose-dependent effect	32	32	8	32	16	16	Activity [17]: Dose-dependent effect; Activity [18]: 93%
O=C(O)c1cn(C2CC2)c2cc(N3CCNCC3)c(F)cc2c1=O [CIPROFLOXACIN]	–	–	–	–	4 (≈ 12.1 µM)	16 (≈ 48.3 µM)	–	–	16 (≈ 48.3 µM)	–	–	–	–	4 (≈ 12.1 µM)	–
GENTAMICIN [listing 1 of 2 here]	–	–	–	–	–	–	> 256	–	–	–	–	–	–	–	–
H-FRRFRRRWRRRFRRF-NH2	16	256	64	256	8	32	256	Dose-dependent effect	256	256	8	256	8	16	–
H-LRRLRRRLRRLRRRWRRRLRRLRRRLRRL-OH	8	4	16	8	8	4	128	Dose-dependent effect	16	8	8	8	8	16	–
GENTAMICIN [listing 2 of 2 here]	–	–	–	–	–	–	–	–	–	–	–	–	–	–	MIC [1]: 8 µg/mL; MIC [2]: 16 µg/mL; MIC [3]: 2 µg/mL; MIC [4]: 32 µg/mL; MIC [5]: 2 µg/mL; MIC [6]: 8 µg/mL; MIC [10]: 32 µg/mL; MIC [11]: 4 µg/mL; MIC [14]: 1 µg/mL

Source: ChEMBL document CHEMBL4007441, “Novel Design of Heptad Amphiphiles To Enhance Cell Selectivity, Salt Resistance, Antibiofilm Properties and Their Membrane-Disruptive Mechanism” (J Med Chem, 2017)
